Drawing on ChEMBL document CHEMBL1127316, “Piperidinyltetralin sigma ligands” (J Med Chem, 1994), this text covers ED50 and Ki for 32 compounds.

As a reminder, the ED50 is the dose at which the effect has come halfway, by size or by number of responders. The Ki is the equilibrium dissociation constant of an inhibitor or competing ligand from its target.

Assay [1] relates to Mus musculus. Kind of assay: Inhibition of mescaline effects in mice following p.o. administration. Format: functional. Particulars: po. The method in brief:
(§1)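 In mice, antagonism of mescaline-induced effects was tested after oral administration. Potency is an ED50 in mg/kg, calculated as free base weight.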

Assay [2] deals with Rattus norvegicus. As to the kind of experiment: In vivo antagonism of compound determined by the ability to inhibit 5-HTP-induced head twitch in rat (administered po). Format: functional. The method, boiled down: (§2)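 In rats, head twitches were induced with 5-hydroxytryptophan as an in vivo read-out of 5HT2 antagonism. The compound was dosed po, and inhibition of twitching gave an ED50 (mg/kg, free base weight).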

Assay [3] relates to Mus musculus. As to the kind of experiment: Ability to block the aggressive behavior caused by prolonged isolation in mouse (administered po). Format: functional. The method in brief:
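Mice were made aggressive by prolonged isolation. The compound was given orally, and blockade of the aggressive behavior was scored. ED50 is in mg/kg, expressed as free base weight.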

The subject of assay [4] is Mus musculus. Kind of assay: Antimescaline activity in the mouse (administered po). Format: functional. The method in brief:
as §1

For assay [5], the species on record is Mus musculus. Kind of assay: Ability to block the aggressive behavior caused by prolonged isolation in mouse. Format: functional. The method, boiled down: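 Mice made aggressive by prolonged isolation; compounds dosed orally (po); blocking of aggressive behaviour scored and ED50 derived in mg/kg, expressed as free base weight; values averaged from three measurements, some single measurements.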

In assay [6] the test system is Rattus norvegicus. Kind of assay: In vivo activity of 5-HTP-induced head twitch in rat as a measure of 5-HT2 antagonism. Format: functional. The method in brief:
as §2

For assay [7], the system named is Rattus norvegicus. Kind of assay: In vivo 5-HT2 antagonism of 5-HTP-induced head twitch in rat. Format: functional. The method in brief:
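Rats given 5-hydroxytryptophan (5HTP) to induce head twitches, a read-out of in vivo 5HT2 antagonism; compounds given orally (po); ED50 in mg/kg as free base weight; values averaged from three measurements, some single measurements.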

The target in assay [8] is Sigma non-opioid intracellular receptor 1 (Cavia porcellus) (UniProt Q60492). Kind of assay: Binding affinity for sigma receptor of guinea pig whole brain using [3H]-SKF- 100047 radioligand.
Sequence of Sigma non-opioid intracellular receptor 1 (Cavia porcellus) (Q60492 whole entry, looked up): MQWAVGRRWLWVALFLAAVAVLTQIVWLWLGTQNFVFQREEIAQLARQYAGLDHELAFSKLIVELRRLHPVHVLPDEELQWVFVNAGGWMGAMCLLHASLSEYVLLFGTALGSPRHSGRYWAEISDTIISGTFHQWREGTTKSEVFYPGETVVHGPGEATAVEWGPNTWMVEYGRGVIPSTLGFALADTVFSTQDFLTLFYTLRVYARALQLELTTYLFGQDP

`COc1ccc2c(c1)CCC(C1CCN(CCc3ccccc3)CC1)C2=O` (configuration not stated): the ED50 in the assay on Mus musculus [1] came out at 6.5 mg/kg.

On to `O=C1c2ccc(F)cc2CCC1C1CCN(Cc2ccccc2)CC1` (configuration not stated), for which the ED50 with Mus musculus [1] was above 10 mg/kg.

Regarding `O=C(O)/C=C/C(=O)O.O=C1c2c(F)cc(F)cc2CCC12CCN(CCc1ccccc1)CC2`, the ED50 in the assay on Mus musculus [1] is above 10 mg/kg.

`CN1CCC2(CCc3ccccc3C2=O)CC1.Cl` displayed an ED50 with Mus musculus [1] above 10 mg/kg.

`O=C1CCc2ccccc2C12CCN(CCc1ccccc1)CC2` gave an ED50 in the assay on Mus musculus [1] above 30 mg/kg.

For the compound `c1ccc(CN2CCC3(CCCc4ccccc43)CC2)cc1`, the ED50 with Rattus norvegicus [2], with Mus musculus [3] and with Mus musculus [4] was above 30 mg/kg throughout.

Turning to `COc1ccc(CN2CCC3(CCc4ccccc4C3=O)CC2)cc1.Cl`, the ED50 in the assay with Mus musculus [4] was above 10 mg/kg.

In the case of `Br.CC(C1CC1)N1CCC(C2CCc3ccccc3C2=O)CC1` (configuration not stated), in the assay with Mus musculus [4], the ED50 is above 30 mg/kg.

Turning to `Br.O=C1c2ccccc2CCC1C1CCN(CC2CC2)CC1` (configuration not stated), the ED50 with Mus musculus [1] was above 10 mg/kg.

Regarding `Cl.OC1c2ccccc2CCC12CCN(CCc1ccccc1)CC2` (configuration not stated), the values for the ED50 in the assay filed under Mus musculus [5], in the assay on Mus musculus [1] and in the assay with Rattus norvegicus [6] were 10 mg/kg, 0.064 mg/kg and 0.07 mg/kg, respectively.

In turn, `Cl.O=C1c2ccccc2CCC1C1CCN(Cc2ccccc2)CC1` (configuration not stated) had an ED50 in the assay with Mus musculus [1] of 4.5 mg/kg.

As for `CC(C)(C)c1ccc(CN2CCC(C3CCc4ccccc4C3=O)CC2)cc1` (configuration not stated), the ED50 with Mus musculus [4] is above 10 mg/kg.

As to `Cl.O=C1c2ccccc2CCC12CCN(CCc1ccccc1)CC2`, the ED50 in the assay filed under Mus musculus [5] came out at 30 mg/kg; in the assay with Mus musculus [1], 10 mg/kg; with Rattus norvegicus [7], 10 mg/kg.

Turning to `Cl.O=C1c2ccccc2CCC12CCN(Cc1ccc(F)cc1)CC2`, the ED50 in the assay on Mus musculus [4] is above 10 mg/kg.

Consider `Cl.O=C1c2ccccc2CCC1C1CCN(Cc2ccc(F)cc2)CC1` (configuration not stated), for which the ED50 in the assay with Mus musculus [4] worked out at 10 mg/kg.

`C[C@@H]1CN(CCCn2c3ccccc3c3ccccc32)C[C@H](C)N1` [RIMCAZOLE]: the figures for the ED50 in the assay listed under Mus musculus [5] and in the assay on Mus musculus [4] were 48 mg/kg and 22 mg/kg, respectively.

In the assay with Mus musculus [1], `Cc1ccc(CN2CCC(C3CCc4ccccc4C3=O)CC2)cc1.O` (configuration not stated) yielded an ED50 above 10 mg/kg.

As for `O=C(O)CC(O)C(=O)O.O=C1c2ccccc2CCC12CCN(Cc1ccc(C(F)(F)F)cc1)CC2`, in the assay with Mus musculus [4], the ED50 is above 10 mg/kg.

Consider `OC1CCc2ccccc2C12CCN(CCc1ccccc1)CC2` (configuration not stated), for which, in the assay on Mus musculus [1], the ED50 was above 30 mg/kg.

`O=C(O)CC(O)C(=O)O.O=C1c2ccccc2CCC12CCN(Cc1ccc3ccccc3c1)CC2`: the ED50 in the assay with Mus musculus [1] was above 10 mg/kg.

On to `CC(C)(C)c1ccc(CN2CCC3(CCc4ccccc4C3=O)CC2)cc1.Cl`, for which the ED50 in the assay with Mus musculus [1] is above 10 mg/kg.

In turn, `Cl.O=C1c2ccccc2CCC12CCN(Cc1ccc([N+](=O)[O-])cc1)CC2` displayed an ED50 in the assay with Mus musculus [1] above 10 mg/kg.

In turn, `O=C1c2ccc(Cl)cc2CCC12CCN(CCc1ccccc1)CC2` yielded a median effective dose (ED50) in the assay on Mus musculus [1] of 10 mg/kg.

Take `Cl.O=C1c2ccccc2CCC12CCN(CC1CCCCC1)CC2`: in the assay with Mus musculus [1], the ED50 was above 10 mg/kg.

Consider `Br.O=C(CC1CCN(CC2CC2)CC1)c1ccc(F)cc1`, for which, in assay [8], the affinity, expressed as Ki, was 10 nM. Further, the ED50 in the assay filed under Mus musculus [5] came to 1.9 mg/kg; with Rattus norvegicus [7], 1.8 mg/kg; with Mus musculus [4] it was 0.35 mg/kg.

For `Cl.O=C1c2ccccc2CCC12CCN(Cc1ccccc1)CC2`, in the assay with Mus musculus [1], the ED50 is above 10 mg/kg.

In the assay with Mus musculus [1], `Cl.O=C(CCCN1CCC2(CCc3ccccc3C2=O)CC1)c1ccc(F)cc1` registered an ED50 of 0.65 mg/kg.

In turn, `Cl.O=C1c2ccccc2CCC1C1CCN(Cc2ccc(C(F)(F)F)cc2)CC1` (configuration not stated) gave an ED50 in the assay with Mus musculus [4] above 10 mg/kg.

`Br.O=C1c2ccccc2CCC1C1CCN(CCc2ccccc2)CC1` (configuration not stated) registered an ED50 in the assay on Mus musculus [4] of 6.4 mg/kg.

`Cl.O=C1c2ccc(Cl)cc2CCC1C1CCN(CCc2ccccc2)CC1` (configuration not stated) yielded an ED50 with Mus musculus [1] of 5.4 mg/kg.

Take `O=C1c2ccc(F)cc2CCC1C1CCN(CCc2ccccc2)CC1` (configuration not stated): the 50% effect level with Mus musculus [4] (ED50) was put at a dose of 1.9 mg/kg.

Turning to `Cl.O=C1c2cccc(F)c2CCC1C1CCN(CCc2ccccc2)CC1` (configuration not stated), in the assay on Mus musculus [1], the ED50 was 6.8 mg/kg.
